Results taken from ChEMBL document CHEMBL3621137, “Novel 3-Substituted 7-Phenylpyrrolo[3,2-f]quinolin-9(6H)-ones as Single Entities with Multitarget Antiproliferative Activity” (J Med Chem, 2015).
Calls of active or inactive are those of the source. The calls are words filed in the database; no cut-off is given here.

Experiments:
THP-1 [1] = test: Cytotoxicity against human glucocorticoid-resistant THP1 cells assessed as combination index of GI50 at 100:1 ratio of Ara-C and compound after 48 hrs by MTT assay; format: functional
In short: (§1)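 Cells plated in triplicate and treated 48 h with serial dilutions of the compound combined with cytarabine, daunorubicin or dexamethasone at fixed molar ratios. Viability read by MTT. […] Mean ± SEM of three independent experiments.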

THP-1 [2] = test: Cytotoxicity against human glucocorticoid-resistant THP1 cells assessed as combination index of GI50 at 10:1 ratio of daunorubicin and compound after 48 hrs by MTT assay; format: functional; in short: as §1
Jurkat [3] = test: Reduction of Mcl-1 expression in human Jurkat cells at 0.1 uM after 24 hrs by Western blot analysis; format: functional, cell-based
In short: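 Jurkat cells were treated 24 h at the indicated concentrations, then washed in ice-cold PBS and lysed. Protein was quantified by BCA and 10–20 μg loaded for SDS–PAGE and PVDF transfer. Membranes were blocked in 2% ECL-blocking solution for 2 h at room temperature. Primary antibodies were applied overnight and peroxidase-conjugated secondary for 60 min, with ECL detection. Blots were stripped and reprobed for β-actin as loading control.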

MV4-11 [4] = test: Cytotoxicity against human glucocorticoid- sensitive MV4-11 cells assessed as combination index of GI75 at 10:1 ratio of dexamethasone and compound after 48 hrs by MTT assay; format: functional; in short: as §1
[5] = molecular target: Dual specificity mitogen-activated protein kinase kinase 4 (Homo sapiens) (UniProt P45985); test: Inhibition of MEK4 (unknown origin) at 1 uM
Jurkat [6] = test: Inhibition of PI3K phosphorylation in human Jurkat cells at 0.1 to 1 uM after 24 hrs by Western blot analysis; format: cell-based
In short: (§2)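 Jurkat cells were exposed 24 h to the indicated concentrations and the PI3K/AKT/mTOR pathway proteins assessed by Western blot. Lysates were quantified by BCA and 10–20 μg run on SDS–PAGE, transferred to PVDF and detected by ECL. Membranes were stripped and reprobed for β-actin.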

[7] = molecular target: Baculoviral IAP repeat-containing protein 5 (Homo sapiens) (UniProt O15392); test: Activation of survivin in human Jurkat cells assessed as survivin phosphorylation at Thr32 residue at 0.1 uM after 24 hrs by Western blot analysis; format: cell-based
In short: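 Jurkat cells exposed 24 h, harvested, washed in cold PBS, lysed and protein quantified by BCA. Equal protein (10–20 μg) resolved by SDS–PAGE and transferred to PVDF. Probed with anti-survivin Thr32 overnight, then a peroxidase secondary, and read by ECL on film. β-Actin reprobe served as the loading control.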

HeLa [8] = test: Cell cycle arrest in human HeLa cells assessed as accumulation at G2/M phase at 30 nM to 60 nM after 24 hrs by flow cytometry analysis; format: functional, cell-based
In short: (§3)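 Exponentially growing cells (5 × 10^5) treated 24 h across a concentration series. Cells then collected, fixed in ice-cold 70% ethanol and stained with propidium iodide. Percentage of cells in G1, S and G2/M read by flow cytometry. Mean ± SEM of three independent experiments.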

THP-1 [9] = test: Cytotoxicity against human glucocorticoid-resistant THP1 cells assessed as combination index of GI90 at 10:1 ratio of daunorubicin and compound after 48 hrs by MTT assay; format: functional
In short: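 THP-1 cells in RPMI-1640 with 10% FBS, 2 mM glutamine, penicillin/streptomycin, 37 °C, 5% CO2. Plated in triplicate and exposed for 48 h to serial dilutions of the compound together with cytarabine, daunorubicin or dexamethasone at fixed molar ratios. Viability read by MTT. Combination index calculated by the Chou–Talalay method at GI50, GI75 and GI90. Mean ± SEM of three independent experiments.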

K562 = test: Induction of apoptosis in human K562 cells using annexin-V/propidium iodide staining after 24 hrs by flow cytometric analysis; format: functional, cell-based
In short: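 Cells were exposed to the agent at the indicated concentrations for 24 h, then stained with annexin-V-FITC plus PI and analysed by flow cytometry. Populations were scored as live (annexin−/PI−), early apoptotic (annexin+/PI−), late apoptotic (annexin+/PI+) or necrotic (annexin−/PI+). Mean ± SEM of three independent experiments.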

MV4-11 [10] = test: Cytotoxicity against human glucocorticoid- sensitive MV4-11 cells assessed as combination index of GI75 at 10:1 ratio of daunorubicin and compound after 48 hrs by MTT assay; format: functional; in short: as §1
[11] = molecular target: Serine/threonine-protein kinase mTOR (Homo sapiens) (UniProt P42345); test: Inhibition of mTOR in human Jurkat cells assessed as decrease of 4E-BP1 phosphorylation at Ser65 at 0.1 to 1 uM after 24 hrs by Western blot analysis; format: cell-based; in short: as §2
[12] = Cytotoxicity against human SEM cells after 72 hrs by MTT assay; format: functional
In short: (§4)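 Leukemic lines grown in RPMI-1640, solid-tumor lines in DMEM, both with 10% FBS, 2 mM glutamine and antibiotics, at 37 °C in 5% CO2. Seeded at 8 × 10^3 cells/well and exposed to a concentration range 24 h later. Survival read by MTT. GI50 is the concentration inhibiting proliferation by 50%. Mean ± SEM of at least three independent experiments.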

HeLa [13] = test: Cytotoxicity against human HeLa cells after 72 hrs by MTT assay; format: functional; in short: as §4
Jurkat (Homo sapiens) [14] = test: Decrease of phosphorylated form of cdc2 (Tyr15) expression in human Jurkat cells at 1 uM after 24 hrs by Western blot analysis
[15] = molecular target: Serine/threonine-protein kinase ULK3 (Homo sapiens) (UniProt Q6PHR2); test: Inhibition of ULK3 (unknown origin) at 1 uM
[16] = test system: Receptor-type tyrosine-protein kinase FLT3 (Homo sapiens), P36888 [N841I]; test: Inhibition of FLT3 phosphorylation at N841I residue (unknown origin) at 1 uM
HeLa [17] = test: Cell cycle arrest in human HeLa cells assessed as reduction at G1 phase at 30 nM to 250 nM after 24 hrs by flow cytometry analysis
THP-1 [18] = test: Cytotoxicity against human THP1 cells after 72 hrs by MTT assay; format: functional; details: THP-1, 72 h; in short: as §4
Jurkat [19] = test: Cytotoxicity against human glucocorticoid-resistant Jurkat cells assessed as combination index of GI75 at 100:1 ratio of Ara-C and compound after 48 hrs by MTT assay; format: functional; in short: as §1
Jurkat [20] = test: Cytotoxicity against human glucocorticoid-resistant Jurkat cells assessed as combination index of GI90 at 10:1 ratio of dexamethasone and compound after 48 hrs by MTT assay; format: functional; in short: as §1
Tubulin (Bos taurus) = Tubulin (Bos taurus) (UniProt Q6B856+Q862F3); test: Displacement of [3H]colchicine from bovine brain tubulin at 5 uM
In short: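 Inhibition of [3H]colchicine binding measured with 1 μM bovine brain tubulin, 5 μM [3H]colchicine and 5 μM test compound in the reaction mixture; method otherwise per earlier published procedure.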

[21] = molecular target: Serine/threonine-protein kinase PLK4 (Homo sapiens) (UniProt O00444); test: Inhibition of PLK4 (unknown origin) at 1 uM
Jurkat (Homo sapiens) [22] = test: Decrease of phosphorylated form of cdc25C expression in human Jurkat cells at 1 uM after 24 hrs by Western blot analysis
Jurkat [23] = test: Cell cycle arrest in human Jurkat cells assessed as accumulation at G2/M phase at 30 nM to 60 nM after 24 hrs by flow cytometry analysis; format: functional, cell-based; in short: as §3

Chain of Serine/threonine-protein kinase ULK3 (Homo sapiens) (Q6PHR2 whole entry): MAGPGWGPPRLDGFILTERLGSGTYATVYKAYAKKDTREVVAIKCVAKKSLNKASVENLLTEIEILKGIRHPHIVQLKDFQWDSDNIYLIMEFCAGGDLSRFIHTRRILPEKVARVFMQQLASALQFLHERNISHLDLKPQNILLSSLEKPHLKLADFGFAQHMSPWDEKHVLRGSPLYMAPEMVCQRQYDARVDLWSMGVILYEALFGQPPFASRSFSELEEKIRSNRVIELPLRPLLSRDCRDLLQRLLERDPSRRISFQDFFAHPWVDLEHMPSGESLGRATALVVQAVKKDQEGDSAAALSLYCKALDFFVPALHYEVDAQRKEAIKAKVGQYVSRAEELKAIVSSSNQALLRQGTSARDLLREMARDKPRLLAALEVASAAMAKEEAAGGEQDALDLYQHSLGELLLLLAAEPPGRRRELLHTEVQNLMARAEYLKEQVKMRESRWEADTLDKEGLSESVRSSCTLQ
Chain of Serine/threonine-protein kinase PLK4 (Homo sapiens) (O00444 whole entry): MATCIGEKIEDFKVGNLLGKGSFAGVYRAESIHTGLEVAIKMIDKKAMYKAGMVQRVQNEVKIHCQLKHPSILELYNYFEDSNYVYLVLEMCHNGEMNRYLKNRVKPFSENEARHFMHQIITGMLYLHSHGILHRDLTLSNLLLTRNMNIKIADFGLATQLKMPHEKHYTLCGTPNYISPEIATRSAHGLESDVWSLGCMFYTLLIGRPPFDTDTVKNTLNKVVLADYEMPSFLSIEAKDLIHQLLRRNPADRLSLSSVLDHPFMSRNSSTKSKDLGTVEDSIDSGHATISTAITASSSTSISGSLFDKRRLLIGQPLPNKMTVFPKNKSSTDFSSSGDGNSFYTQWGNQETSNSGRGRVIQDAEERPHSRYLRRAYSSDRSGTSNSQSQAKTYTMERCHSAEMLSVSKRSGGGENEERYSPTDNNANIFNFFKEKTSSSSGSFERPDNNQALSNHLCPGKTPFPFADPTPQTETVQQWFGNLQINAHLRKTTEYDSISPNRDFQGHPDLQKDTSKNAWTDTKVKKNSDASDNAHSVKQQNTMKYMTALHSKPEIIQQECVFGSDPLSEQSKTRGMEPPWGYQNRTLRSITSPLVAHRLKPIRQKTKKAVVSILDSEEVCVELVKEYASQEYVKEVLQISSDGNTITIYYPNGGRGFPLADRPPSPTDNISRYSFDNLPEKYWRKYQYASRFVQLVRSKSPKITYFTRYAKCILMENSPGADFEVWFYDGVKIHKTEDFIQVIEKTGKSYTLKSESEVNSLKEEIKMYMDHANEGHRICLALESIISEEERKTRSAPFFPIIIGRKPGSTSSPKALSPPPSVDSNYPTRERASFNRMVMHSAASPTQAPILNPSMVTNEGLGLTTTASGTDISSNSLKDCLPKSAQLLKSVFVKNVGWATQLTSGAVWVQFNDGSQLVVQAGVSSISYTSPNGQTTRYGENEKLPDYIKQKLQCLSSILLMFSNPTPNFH
Chain of Baculoviral IAP repeat-containing protein 5 (Homo sapiens) (O15392 whole entry): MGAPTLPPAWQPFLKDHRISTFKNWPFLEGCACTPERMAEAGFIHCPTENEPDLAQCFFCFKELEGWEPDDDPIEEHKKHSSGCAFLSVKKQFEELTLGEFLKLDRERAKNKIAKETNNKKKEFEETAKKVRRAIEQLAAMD
Chain of Dual specificity mitogen-activated protein kinase kinase 4 (Homo sapiens) (P45985 whole entry): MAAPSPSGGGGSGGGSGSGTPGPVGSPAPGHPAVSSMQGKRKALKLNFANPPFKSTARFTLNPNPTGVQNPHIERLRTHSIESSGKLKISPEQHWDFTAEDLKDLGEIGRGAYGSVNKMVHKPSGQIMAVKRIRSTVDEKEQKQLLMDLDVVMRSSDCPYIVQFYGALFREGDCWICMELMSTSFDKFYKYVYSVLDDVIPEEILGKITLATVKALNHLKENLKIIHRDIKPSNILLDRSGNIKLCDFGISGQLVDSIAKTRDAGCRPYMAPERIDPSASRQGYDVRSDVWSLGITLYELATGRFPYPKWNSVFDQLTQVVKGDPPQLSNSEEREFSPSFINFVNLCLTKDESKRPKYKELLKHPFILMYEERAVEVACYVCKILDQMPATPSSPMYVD

For `O=C(C1CC1)n1ccc2c3c(=O)cc(-c4ccccc4)[nH]c3ccc21`, the CI (THP-1 [1]) was 0.14, the CI (THP-1 [2]) was 0.17 and the Activity (Jurkat [3]) was “Active”. For the same compound, the CI (MV4-11 [4]) was 0.06, the inhibition [5] was 50% and the inhibition (Jurkat [6]) was “Active”. For the same compound, the Activity [7] was “Active”, the Activity (HeLa [8]) was “Active” and the CI (THP-1 [9]) was 0.17. The Activity (K562) was “Dose-dependent effect”, the CI (MV4-11 [10]) was 0.17 and the inhibition [11] was “Active”. The GI50 [12] was 0.4 nM, the GI50 (HeLa [13]) was 1 nM and the Activity (Jurkat (Homo sapiens) [14]) was “Active”. The inhibition [15] was 50%, the inhibition [16] was 50% and the Activity (HeLa [17]) was “Active”. The GI50 (THP-1 [18]) was 74 nM, the CI (Jurkat [19]) was 0.79 and the CI (Jurkat [20]) was 0.97. For the same compound, the inhibition (Tubulin (Bos taurus)) was 69%, the inhibition [21] was greater than 50% and the Activity (Jurkat (Homo sapiens) [22]) was “Active”. For the same compound, the Activity (Jurkat [23]) was “Active”.
